Assay results pooled from the literature.
Target: Tyrosine-protein kinase SYK (SYK, Homo sapiens, UniProt P43405)

| SMILES | assay | conditions | endpoint | result |
| --- | --- | --- | --- | --- |
| Cc1ccc(C(=O)Nc2ccc(CN3CCN(C)CC3)c(C(F)(F)F)c2)cc1C#Cc1cnc2cccnn12 | enzyme activity, inhibitor | 23.5 nM | remaining activity | 99% |
| CNC(=O)c1cc(Oc2ccc(NC(=O)Nc3ccc(Cl)c(C(F)(F)F)c3)cc2)ccn1 | enzyme activity, inhibitor | 0.3 µM | inhibition | 3% |
| CN(C)C1CCN(CC#Cc2nn(C3CCCC3)c3nc(NCc4ccccc4)ncc23)C1 (stereo not shown) | enzyme activity, inhibitor, FRET | 10 µM | inhibition | -1% |
| Cc1ccc(Nc2nccc(N(C)c3ccc4c(C)n(C)nc4c3)n2)cc1S(N)(=O)=O | enzyme activity, inhibitor | 0.3 µM | inhibition | 21% |
| Nc1ncnc2occ(-c3ccc(NC(=O)Nc4cc(C(F)(F)F)ccc4F)cc3)c12 | cell-free assay, inhibitor | 20 µM | remaining signal | 2.4% |
| CC(C)CC(=O)N1CCc2nc(-c3ccc(Br)cc3)nc(N(C)Cc3ccccc3)c2C1 | cell-free assay, competition with immobilised ligand | 0.1 µM | remaining binding | 100% |
| CS(=O)(=O)Nc1cccc(-c2csc(NC(=O)CSc3nc4nccnc4c(=O)n3CCc3ccccc3)n2)c1 | enzyme activity, inhibitor | 10 µM | inhibition | -1% |
| Oc1cccc(-c2nc(N3CCOCC3)c3oc4ncccc4c3n2)c1 | enzyme activity, inhibitor | 10 µM | remaining activity | 69% |
| Oc1cccc(-c2nc(N3CCOCC3)c3oc4ncccc4c3n2)c1 | cell-free assay | 0.5 µM | remaining signal | 94.2% |
| FC(F)(F)Oc1cccc(-c2cnc3ccc(-c4ccncc4)nn23)c1 | enzyme activity, inhibitor, radiometric | 5 µM | activity vs control | 72% |
| CC(C)(C)c1nc(-c2cccc(NS(=O)(=O)c3c(F)cccc3F)c2F)c(-c2ccnc(N)n2)s1 | enzyme activity, inhibitor, radiometric | 1 µM | remaining activity | 111% |
| CC(C)(C)C(=O)c1sc(NC2CCCCC2)nc1N | enzyme activity, inhibitor | 10 µM | remaining activity | 111% |
| COc1ccc(COc2ccc(Cc3cnc(N)nc3N)cc2OC)cc1 | cell-free assay | 0.5 µM | remaining signal | 89% |
| Cn1cc(Cl)c2c(Oc3c(F)cc(Nc4cc(Cl)nc(N)n4)cc3F)ccnc21 | cell-free assay, competition with immobilised ligand | 0.1 µM | remaining binding | 100% |
| O=C1Nc2ccc(Cl)cc2C1=Cc1cc(Cl)c(O)c(Cl)c1 | cell-free assay | 0.5 µM | remaining signal | 93.3% |
| CCCOc1ccc([C@H]2[C@H](C(=O)O)[C@@H](c3ccc4c(c3)OCO4)CN2CC(=O)Nc2c(CC)cccc2CC)cc1 | cell-free assay, competition with immobilised ligand | 1 µM | remaining binding | 100% |

| SMILES | assay | conditions | endpoint | result |
| --- | --- | --- | --- | --- |
| Cc1cc(NC(=O)c2cccc3cc(-c4cccc5[nH]nc(N)c45)ccc23)ccc1F | enzyme activity, inhibitor | 0.1 µM | activity vs control | 109% |
| CC/C(=N\NC(=O)NCc1cccc(O)c1)c1ccc(O)c(C)c1O | enzyme activity, inhibitor | 0.1 µM | inhibition | 3.3% |
| Cc1c(NC(=O)c2cc(C(N)=O)nc3cc(F)ccc23)c(C(F)(F)F)nn1Cc1ccc(C#N)cc1 | cell-free assay, competition with immobilised ligand | 1 µM | remaining binding | 95% |
| FC(F)c1nc2ccccc2n1-c1nc(N2CCOCC2)nc(N2CCOCC2)n1 | enzyme activity, inhibitor | 10 µM | remaining activity | 85% |
| COc1cc2ncnc(Nc3ccc(Oc4ccccc4)c(C)c3C)c2cc1OC | enzyme activity, inhibitor | 1 µM | inhibition | 4% |
| Cc1nc(Cc2cccc(C(F)(F)F)c2)sc1-c1ccc(C(N)=O)nc1 | cell-free assay, competition with immobilised ligand | 1 µM | remaining binding | 100% |
| COc1cc(Nc2cnc(C#N)c(O[C@H](C)CN(C)C)n2)ncc1-c1cnn(C)c1 | enzyme activity, inhibitor, radiometric | 10 µM | remaining activity | 63% |
| COc1cc(Cl)c(C(=O)N[C@@H](CN[C@H]2CC[C@@H](N)CC2)Cc2ccc(C#N)cc2)cc1-c1ccc(CN[C@H](C)c2ccc(C)cc2)o1 | enzyme activity, inhibitor | 1 µM | remaining activity | 97% |
| CS(=O)(=O)NCC[C@H](NC(=O)c1cncc2c1cnn2-c1ccc(F)cc1)c1ccnc(S(C)(=O)=O)c1 | cell-free assay, competition with immobilised ligand | 1 µM | remaining binding | 100% |
| C=CC(=O)Nc1cc(Nc2nccc(Nc3cc(Cl)c(F)cc3C(C)(C)O)n2)c(OC)cc1N1CC[C@@H](N(C)C)C1 | enzyme activity, inhibitor | 1 µM | inhibition | 14% |
| COc1cc(/C=C/C(=O)CC(=O)/C=C/c2ccc(O)c(OC)c2)ccc1O | enzyme activity, inhibitor | 1 µM | activity vs control | 92% |
| CN(c1ccnc(CNc2nc(Nc3ccc4c(c3)CC(=O)N4)ncc2C(F)(F)F)n1)S(C)(=O)=O | cell-free assay, competition with immobilised ligand | 1 µM | remaining binding | 5.7% |
| Cc1sc(C(=O)NC2COC2)cc1-n1cc(NC(=O)Nc2c(F)cccc2Cl)cn1 | enzyme activity, inhibitor | 10 µM | remaining activity | 88.5% |
| Nc1cnc(N2CCc3cc(S(=O)(=O)Nc4c(F)cc(Cl)cc4F)cc(N4CCCC4=O)c32)nc1 | cell-free assay, competition with immobilised ligand | 1 µM | remaining binding | 100% |
| c1nc2c(Nc3ccc4c(c3)OCCO4)nc(Nc3ccc4c(c3)OCCO4)nc2[nH]1 | enzyme activity, inhibitor | 10 µM | activity vs control | 2% |
